Measured values published in PMC6282443 (Journal of Enzyme Inhibition and Medicinal Chemistry, 2018).
Entries after “also recorded” stand apart in the source; their conditions may differ. Like-named read-outs stand apart in the source and are kept apart here. One block for each compound: values may come before it.

Legend:
[1] = tested on: T790M/L858R double mutant over wild-type EGFR; details: cited from earlier work
[2] = tested on: HepG2 cells; test: MTT anti-proliferative assay, HepG2; assay type: cell-based, human; details: read-out: Anti-proliferative activity IC50, HepG2
[3] = tested on: A549 cells; test: cells; assay type: cell-based, human; details: read-out: Anti-proliferative activity IC50, A549
[4] = tested on: MCF-7 cells; test: MTT anti-proliferative assay, MCF-7; assay type: cell-based, human; details: read-out: Anti-proliferative activity IC50, MCF-7
[5] = tested on: H1975 cells; assay type: cell-based, human
[6] = tested on: A549 cells; test: Annexin V-FITC/PI apoptosis assay by flow cytometry; assay type: cell-based, human; details: A549, 2.5 μM, 48 h; untreated control 12.18%
Summary of the method: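 A549 cells seeded at 1 × 10^6 cells/well in RPMI 1640 and exposed to test compound for 48 h. Cells stained with Annexin V-FITC and propidium iodide for 30 min at 4 °C in the dark, then analysed by flow cytometry to give quadrant populations.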

[7] = tested on: A549 cells; test: Cell cycle distribution by flow cytometry; assay type: cell-based, human
[8] = tested on: A549 cells; test: Acridine orange; assay type: cell-based, human; details: A549, AO single staining

Compound: C=CC(=O)Nc1cc(Nc2nccc(-c3cn(C)c4ccccc34)n2)c(OC)cc1N(C)CCN(C)C [AZD9291]
selectivity for the T790M/L858R double mutant over wild-type EGFR [1]: 200 fold

IC50 ([2]; Homo sapiens, HepG2, 72 h): 4.63 ± 0.36 µM | IC50 ([3]; Homo sapiens, A549, 72 h): 5.9 ± 0.25 µM | IC50 ([4]; Homo sapiens, MCF7, 72 h): 2.37 ± 0.34 µM
Compound: O=C(N/N=C/c1cnc(N2CCCC2)nc1)Nc1cc2c(Nc3ccc(F)c(Cl)c3)ncnc2cc1O[C@H]1CCOC1 [Compound 14, (S,E)-N-(4-((3-chloro-4-fluorophenyl)amino)-7-((tetrahydrofuran-3-yl)oxy)quinazolin-6-yl)-2-((2-(pyrrolidin-1-yl)pyrimidin-5-yl)methylene)hydrazine-1-carboxamide]
selectivity for H1975 cells (in words) ([5]; versus HepG2, A549, MCF-7): slight selectivity | apoptotic cells (early + late) [6]: 34.9% | cell cycle arrest phase (in words) ([7]; A549): S phase arrest; also recorded: arrested the cell cycle at the S phase | proportion of cells in S phase ([7]; A549, 2.5 μM): 50.68% | proportion of cells in G0/G1 phase ([7]; A549, 2.5 μM, control 26.57%): 23.62% | proportion of cells in G2/M phase ([7]; A549, 2.5 μM, control 29.4%): 25.7% | G0/G1 (%) ([7]; A549, 25 μM, 48 h, DMSO 26.57): 23.62% | G2/M (%) ([7]; A549, 25 μM, 48 h, DMSO 29.40): 25.70% | S (%) ([7]; A549, 25 μM, 48 h, DMSO 44.03): 50.68% | induction of A549 cell apoptosis by AO staining (in words) [8]: can induce A549 cell apoptosis

IC50 ([2]; HepG2, MTT, 72 h): 5.04 ± 0.64 µM | IC50 ([3]; A549, MTT, 72 h): 9.48 ± 0.86 µM | IC50 ([4]; MCF-7, MTT, 72 h): 6.21 ± 0.68 µM | IC50 ([5]; read-out: Anti-proliferative activity IC50, H1975, H1975, MTT, 72 h): 32.8 ± 1.27 µM
Compound: (S,E)-N-(4-((3-chloro-4-fluorophenyl)amino)-7-((tetrahydrofuran-3-yl)oxy)quinazolin-6-yl)-2-(4-(3-(diethylamin o)propoxy)benzylidene)hydrazine-1-carboxamide [Compound 49]
inhibitory activity against H1975 cells (in words) ([5]; H1975, MTT): poorer cellular activity
